B2AR ag – beta2AR agonists driving receptor internalization, primary screen, cell-based, FAP fluorogen, flow cytometry | Am2.2-beta2AR cells | Beta-2 adrenergic receptor (Homo sapiens), P07550 | hit rate 0.43% among 340,000 | response, % (concentration not given with the values);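 active = response above a set limit, near 3 SD of response in nonfluorescent compounds, cut at about 42% in these data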
MDM2 E3 inh – MDM2-luciferase reporter signal enhancers, primary screen, MDM2 E3 ligase inhibitor project, cell-based, luminescence, 1536-well; E3 ubiquitin-protein ligase Mdm2 (Homo sapiens), Q00987; cell-based MDM2 ubiquitination luciferase reporter, 2 h; 0 = plate control, 100 = twice control, blank-subtracted; signal enhancement, % at 5 µM; hit rate 0.11% among 210,000; AID 1230, 2008;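 active = signal enhancement of 30% or more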;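 also: luminescence tracks abundance of the self-degrading MDM2-luciferase fusion protein; higher signal means inhibition of MDM2 E3 ligase activity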
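Assay system: stable mammalian line carrying autodegrading MDM2–luciferase fusion reporter; amount: 2000 cells seeded into each well; buffer or medium: DMEM; benchmarks: plate control and blank wells; signal: luciferase luminescence; timing: 2 h compound exposure at 37 °C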
XBP1 UPR activ – activators of adaptive XBP1 UPR arm, primary screen, cell-based, CHO-XBP1 luciferase reporter, luminescence, uHTS. IRE1-XBP1 UPR activation; percent of tunicamycin response, DMSO as zero. activation, % at 20 µM. hit rate 0.33% among 330,000;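 active = versus positive control, 20 µM dose yields 30% or more activation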;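 also: 100% = tunicamycin at 10 µg/mL and 0% = DMSO only wells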
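Signal: luciferase luminescence; Assay system: CHO-XBP1 luciferase reporter cells; Amount: one thousand reporter cells per well; Dosing: 20 µM single concentration, DMSO 1%; Benchmarks: high control tunicamycin 10 µg/mL final, low control DMSO vehicle only; Schedule: 6 h compound exposure at 37 °C, 5% CO2; Evaluation: percent activation relative to tunicamycin reference.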
Dynein transport – inhibitors of GR-EGFP nuclear translocation, primary screen, dynein cargo transport inhibitor project, imaging, high-content, 3617.4 mouse cells; test concentration mostly 20 µM; stimulated with dexamethasone, 1 µM; stronger effect = lower value; hit rate 0.47% among 220,000; z-score, hits read low; AID 1381, 2008;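 active = plate z-score of nuclear minus cytoplasmic receptor signal below a set negative limit, without overly bright fluorescence or cell loss, cut at about -3.5 in these data, passing the limit was not always enough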;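 also: z-score of nuclear minus cytoplasmic ring GR-EGFP intensity difference per well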
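Buffer or medium – tet-free medium with charcoal-stripped serum · Signal – automated 10x imaging of fixed Hoechst-stained cells · Also added – dexamethasone agonist, 1.0 µM final, for 30 min · Incubation – induction 48 h, compound 1 h, agonist 30 min · Read-out – GR-EGFP nuclear translocation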
Mdm2-MdmX inh – inhibitors of human Mdm2-MdmX association, primary screen, cell-based, luminescence, split luciferase, SaOS-2, uHTS. Protein Mdm4 (Homo sapiens) + E3 ubiquitin-protein ligase Mdm2 (Homo sapiens), …. SaOS-2 split-luciferase Mdm2/MdmX complementation. inhibition, % at 8 µM. hit rate 3% among 330,000. AID 485346, 2010;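 active = inhibition of at least 50% at 8 µM in the primary screen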
Target sequence (O15151 whole entry, looked up): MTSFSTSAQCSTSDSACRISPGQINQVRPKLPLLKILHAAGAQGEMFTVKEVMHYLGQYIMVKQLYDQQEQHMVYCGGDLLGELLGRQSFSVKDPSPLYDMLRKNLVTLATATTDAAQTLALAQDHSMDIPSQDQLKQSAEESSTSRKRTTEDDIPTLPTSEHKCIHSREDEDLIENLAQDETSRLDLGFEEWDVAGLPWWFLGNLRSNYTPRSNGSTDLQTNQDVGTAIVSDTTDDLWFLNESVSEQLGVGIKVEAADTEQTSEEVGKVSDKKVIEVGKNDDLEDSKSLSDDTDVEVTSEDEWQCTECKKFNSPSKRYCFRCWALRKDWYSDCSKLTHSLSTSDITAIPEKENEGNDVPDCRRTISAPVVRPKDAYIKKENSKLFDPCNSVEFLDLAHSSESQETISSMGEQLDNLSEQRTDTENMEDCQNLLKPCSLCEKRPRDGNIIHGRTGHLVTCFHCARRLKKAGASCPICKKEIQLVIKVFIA
Target sequence (Q00987 whole entry, looked up): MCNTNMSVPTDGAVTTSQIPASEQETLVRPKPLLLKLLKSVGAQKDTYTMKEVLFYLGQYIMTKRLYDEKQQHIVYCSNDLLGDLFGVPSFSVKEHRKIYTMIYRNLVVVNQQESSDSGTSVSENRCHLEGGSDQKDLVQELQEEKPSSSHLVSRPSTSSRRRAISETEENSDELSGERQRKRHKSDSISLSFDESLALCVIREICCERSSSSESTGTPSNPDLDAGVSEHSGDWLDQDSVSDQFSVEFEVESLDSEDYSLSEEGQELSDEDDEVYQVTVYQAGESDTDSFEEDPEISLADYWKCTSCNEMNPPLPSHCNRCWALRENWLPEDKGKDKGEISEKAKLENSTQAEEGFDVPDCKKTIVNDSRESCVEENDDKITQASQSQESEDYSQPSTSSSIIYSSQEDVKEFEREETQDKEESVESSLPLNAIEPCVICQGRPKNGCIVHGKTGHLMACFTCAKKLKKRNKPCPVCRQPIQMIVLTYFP
CHOP UPR activ – activators of apoptotic CHOP UPR arm, primary screen, cell-based, CHO-CHOP luciferase reporter, luminescence, uHTS; UPR activation; percent of tunicamycin response over DMSO baseline; activation, % at 10 µM; hit rate 0.34% among 330,000; AID 449763, 2010;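 active = at 10 µM dose, activation of 40% or more, normalized to positive control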;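 also: 100% = tunicamycin at 10 µg/mL and 0% = DMSO alone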
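Material: CHO-CHOP cells, stable luciferase reporter of PERK-eIF2a-CHOP signalling; quantity: 500 reporter cells seeded per well; buffer or medium: F12 medium containing 10% fetal bovine serum; compound: one dose, 10 µM in 0.5% DMSO; incubation: 6 h compound treatment, 37 °C; measured by: Steady-Glo luciferase luminescence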
Mdm2-MdmX conf – Mdm2-MdmX complex disruptors, retested hits, confirmation, luminescence, single concentration. Mdm2-MdmX binding, luminescent assay. shares compounds with Mdm2-MdmX inh. hit rate 55% among 10,000. inhibition, % at 8 µM; in the data active = inhibition above about 40%
Full FLuc ctr – full-length luciferase signal inhibition, confirmation, counter-screen for Mdm2/MdmX interaction inhibitor project, cell-based, single concentration, SaOS-2; shares compounds with Mdm2-MdmX inh; SaOS-2 full-length luciferase counterscreen, luminescence; inhibition, % at 8 µM; hit rate 77% among 6,200; AID 504607, 2011;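 active = mean inhibition at 8 µM reaching about 37%, which flags the compound as non-specific, limit read from the data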;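 also: p53-null SaOS-2 cells with luciferase driven by a doxycycline-inducible promoter; compound on cells about two nights before reading with doxycycline added after day one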
Numbers without * were called inactive; · = no result shown. A selection: hits, their analogues and other compounds. The true share with any hit is near 3.7%.

SMILES | B2AR ag | MDM2 E3 inh | XBP1 UPR activ | Dynein transport | Mdm2-MdmX inh | CHOP UPR activ | Mdm2-MdmX conf | Full FLuc ctr
CCN(CC)C(=O)/C(=C/c1cn(S(=O)(=O)N(C)C)c2ccccc12)NC(=O)c1ccc(OC)cc1 | -0.1 | 7.3 | -1.9 | -0.862 | 61.3* | 1.6 | 23.6 | ·
Cc1ccc(-c2cc3cccc[n+]3cc2-c2ccc(C)cc2)cc1 | -11.3 | -28.0 | -2.5 | 0.525 | 52.3* | -1.7 | 42.7* | 47.5*
Cc1ccc2cccc(NC(=O)c3ccc(Br)o3)c2n1 | 6.0 | -2.4 | 1.6 | 1.09 | 61.4* | 7.5 | 63.1* | 54.8*
CC[C@]1(c2ccccc2OC)ON(c2ccccc2C(F)(F)F)C1=O | · | · | -6.3 | · | 90.1* | 22.8 | 83.8* | 34.6
CN1CCc2c(sc(NC(=O)c3ccc([N+](=O)[O-])o3)c2C(N)=O)C1 | 33.2 | · | -3.8 | · | 94.2* | 36.5 | 88.7* | 55.2*
Cc1cc(C)c(-c2csc(NC(=O)/C=C/c3cccs3)n2)c(C)c1 | 16.7 | -6.8 | 8.4 | 0.145 | 70.4* | -1.1 | 60.8* | 72.2*
O=C(Nc1ccc(S(=O)(=O)Nc2ncccn2)cc1)C1CC(=O)N(c2ccc(Cl)cc2)C1 (stereo unspecified) | 2.1 | · | -5.1 | · | -3.5 | 0.4 | · | ·
Cc1ccc(S(=O)(=O)N2CCOCC2)cc1C(=O)NC1CCSc2ccccc21 (stereo unspecified) | 10.1 | · | -3.5 | · | 9.1 | 0.8 | · | ·
N#CCC(=O)N/N=C/c1cc(-c2ccccc2)n(-c2ccc(Cl)cc2)c1-c1ccccc1 | · | -11.6 | 6.3 | -1.68 | 49.3 | 23.5 | · | ·
O=c1c(O[C@@H]2O[C@H](CO)[C@@H](O)[C@H](O)[C@H]2O)c(-c2ccc(O)c(O)c2)oc2cc(O)cc(O)c12 | · | · | -5.7 | · | 51.5* | -1.0 | 14.8 | ·
CN(C)CCCNC(NC(=O)/C=C/c1ccccc1)C(Cl)(Cl)Cl (stereo unspecified) | -1.4 | -14.2 | -0.8 | 0.384 | 14.9 | 0.3 | · | ·
O=[N+]([O-])c1cc(Cl)ccc1N1CCCC1 | -0.1 | -2.1 | 1.8 | -0.333 | -18.2 | 2.2 | · | ·
Cc1ccc(NC(=O)Nc2cc(C(F)(F)F)c[nH]c2=O)cc1 | -16.8 | · | 1.8 | · | 58.0* | 0.7 | 44.5* | 72.0*
COc1ccc(CC(NC(C)=O)C(=O)NC2CCN(C(=O)C3CCCCC3)CC2)cc1OC (stereo unspecified) | 3.5 | · | -2.4 | · | 10.6 | 1.5 | · | ·
CCCCN1CCNC[C@H]1Cc1ccc(O)cc1 | -2.7 | · | -1.4 | · | 4.8 | -0.3 | · | ·
COc1ccc(Nc2nccc(-c3cccc(N)c3)n2)cc1 | 8.4 | · | -5.1 | · | 65.2* | -1.0 | -13.4 | ·
Cc1c([N+](=O)[O-])cnc(Sc2ccccc2)c1[N+](=O)[O-] | 11.1 | · | 7.2 | · | -4.2 | 9.2 | · | ·
CCOC(=O)c1ccc(NC(=O)Cn2ncc(Cl)c(Cl)c2=O)cc1 | 74.2* | 10.3 | -8.7 | -4.15* | 88.7* | 1.0 | 100.2* | 51.4*
O=C(CC(=O)c1cc(Cl)ccc1O)c1ccccc1 | 11.9 | 2.6 | 3.2 | 0.148 | 39.8 | 19.3 | · | ·
C=CCNC(=O)COc1coc(CN2CCN(C(=O)c3ccco3)CC2)cc1=O | -1.2 | · | 0.8 | · | -5.8 | 1.4 | · | ·
Cc1ccc(NC(=O)c2cnc(N3CCN(c4ccccn4)CC3)c3ccccc23)c(Br)c1 | 22.9 | -22.3 | · | -0.216 | · | · | · | ·

Screens as filed in PubChem BioAssay.
